In the library only some 3.5% were active in any assay of this set; here they are far more common.
MrgX1 ag: agonists of human MrgX1 receptor, primary screen, HEK293 cells, Fluo-4 calcium flux | Mas-related G-protein coupled receptor member X1 (Homo sapiens), Q96LB2 | Fluo-4 calcium fluorescence, agonist mode; hits give high values | 310,000 tested, 0.44% active | B-score at 10 µM;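 active = calcium response B-score plate-corrected fluorescence ratio at least 3 library SD, with starting fluorescence B-score inside 5 SD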
Target sequence (Q96LB2 whole entry, looked up): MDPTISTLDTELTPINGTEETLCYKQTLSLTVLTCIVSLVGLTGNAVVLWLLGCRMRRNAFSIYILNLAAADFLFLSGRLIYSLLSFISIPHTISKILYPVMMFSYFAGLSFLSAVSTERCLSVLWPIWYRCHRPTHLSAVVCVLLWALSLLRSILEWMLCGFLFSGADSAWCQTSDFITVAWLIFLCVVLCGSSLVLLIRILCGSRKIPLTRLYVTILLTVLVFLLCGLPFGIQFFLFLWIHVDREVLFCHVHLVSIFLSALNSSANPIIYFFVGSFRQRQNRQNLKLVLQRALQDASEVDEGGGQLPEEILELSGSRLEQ
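times = overnight plating, then 30 min 37 °C plus 30 min room-temperature dye loading | assay system = stable human MrgX1 HEK293 cell line | input = fifteen thousand cells per well | signal = kinetic calcium dye fluorescence, Fluo-4 NW | dosing = compound delivered in addition one of three | read-out = B-scored fluorescence response ratio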
RGS4 inh: RGS4 inhibitors, primary screen, cell-based, HEK293 M3R inducible RGS4, calcium flux; B-score at 10 µM; 310,000 tested, 0.45% active; Regulator of G-protein signaling 4 (Homo sapiens), P49798; Fluo-4 calcium flux; hits give high values; triggered by carbachol at its EC20; AID 463165, 2010;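 active = B-score, a plate-corrected calcium signal, over three deviations above library mean, with baseline fluorescence within five deviations of library mean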;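 also: RGS4 expression induced by doxycycline in cells with stable M3 receptor; B-score is computed from the integrated fluorescence ratio over baseline after carbachol; higher B-score means a larger calcium signal and so more RGS4 inhibition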
Target sequence (P49798 whole entry, looked up): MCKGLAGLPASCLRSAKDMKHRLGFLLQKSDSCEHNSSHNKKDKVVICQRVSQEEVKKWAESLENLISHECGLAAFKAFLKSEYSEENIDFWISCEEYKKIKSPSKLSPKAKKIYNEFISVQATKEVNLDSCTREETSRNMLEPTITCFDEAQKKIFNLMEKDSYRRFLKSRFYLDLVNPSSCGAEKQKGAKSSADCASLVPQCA
MrgX1 antag: antagonists of human MrgX1 receptor, primary screen, HEK293 cells, Fluo-4 calcium flux. BAM8-22 antagonism; hits give low values. B-score at 10 µM. 310,000 tested, 1.3% active. Mas-related G-protein coupled receptor member X1 (Homo sapiens), Q96LB2;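 active = calcium-response B-score plate-corrected more than 3 library SD below zero, starting fluorescence within 5 deviations, no agonist response on first addition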;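 also: peak minus trough fluorescence over baseline after final BAM8-22 challenge near maximal dose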
MrgX1 allo act: positive allosteric modulators of MrgX1, primary screen, HEK293 cells, Fluo-4 calcium flux. 310,000 tested, 0.63% active. Mas-related G-protein coupled receptor member X1 (Homo sapiens), Q96LB2. B-score at 10 µM. FDSS; hits give high values. AID 588675, 2011;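 active = plate-corrected calcium response at least 3 library SD above typical, normal starting fluorescence, not activating the receptor alone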;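 also: compound read alongside a low EC10 to EC30 dose of BAM8-22 agonist; peak minus trough fluorescence over baseline measured at the second addition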
RGS4 pot: RGS4 potentiators or activators, primary screen, cell-based, HEK293 M3R inducible RGS4, calcium flux; carbachol calcium flux Fluo4; hits give low values; B-score at 10 µM; 310,000 tested, 0.92% active;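 active = B-score of the integrated calcium signal more than 4 SD below the library mean, with starting fluorescence not abnormally high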;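 also: negative B-score means reduced calcium response which marks RGS4 activation or potentiation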
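Also added: carbachol at ECmax as muscarinic agonist stimulus; Assay system: HEK293 cells with stable M3R and inducible RGS4; Timing: overnight RGS4 induction, 30 min dye load 37 °C, 20 min compound RT; Measured by: Fluo4-AM (2 µM) calcium-flux fluorescence, kinetic read.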
MrgX1 ant reconf: MrgX1 receptor antagonists, duplicate retest, confirmation, HEK293 cells, Fluo-4 calcium flux | 2,300 tested, 19% active | BAM8-22 calcium flux; hits give low values | shares compounds with MrgX1 antag | remaining BAM8-22 calcium response % of control (hits give low values), % at 10 µM;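 active = remaining agonist calcium response no higher than 100% minus 3 SD of agonist-only control wells, with starting fluorescence near control levels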;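 also: agonist BAM8-22 given at a near maximal EC90 to ECmax level; peak minus minimum fluorescence divided by baseline after agonist addition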
HEK293 Ca flux: nonspecific calcium signal in parental HEK293, confirmation, counter-screen for MrgX1 antagonist project, parental HEK293 cells, Fluo-4 calcium flux; shares compounds with MrgX1 antag; Fluo-4 calcium fluorescence, FDSS; fluorescence ratio F(max-min)/F0 at 10 µM; 4,000 tested, 2% active; AID 624111, 2012;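 active = duplicate-averaged calcium fluorescence ratio at least three times the standard deviation of buffer wells, a nonspecific response in parental cells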
HEK293 Ca counter: calcium response in parental HEK293 cells, primary screen, counter-screen for MrgX1 allosteric activator project, cell-based, Fluo-4 calcium flux, duplicate | shares compounds with MrgX1 antag | Fluo-4 fluorescence ratio; hits give high values | fluorescence ratio F(max-min)/F0 at 10 µM | 4,000 tested, 0.4% active | AID 624114, 2012;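 active = calcium fluorescence ratio, averaged over duplicates, at least 3 SD of the buffer-well ratio, meaning a nonspecific response in receptor-free cells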;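 also: untransfected parental HEK293 lacking MrgX1 used as counterscreen for MrgX1 allosteric activators; fluorescence change taken during the second addition on a kinetic imager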
HEK293 Ca cntr2: calcium response in parental HEK293 cells, primary screen, counter-screen for MrgX1 agonist project, cell-based, Fluo-4 calcium flux, duplicate, agonist mode; Fluo-4 calcium fluorescence (FDSS); hits give high values; fluorescence ratio F(max-min)/F0 at 10 µM; AID 624115, 2012; shares compounds with MrgX1 antag; 4,000 tested, 8.7% active;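 active = calcium fluorescence ratio at least three times the spread of buffer wells, meaning a non-specific response in parental cells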
Each line names hits and unclear results; the compound was inactive in the other large screens (follow-up assays come after a bar, where shown); ! = not confirmed by another sample.

CCN1CCCC1CNC1=NCCCCC1 (configuration not stated)	MrgX1 antag -5.2 | MrgX1 ant reconf 83% | HEK293 Ca flux inactive | HEK293 Ca counter inactive | HEK293 Ca cntr2 inactive
CCOC(=O)Cc1csc(NC(=O)c2c(O)c3c(n(CC(C)C)c2=O)CCCC3)n1	MrgX1 antag -6.8 | MrgX1 ant reconf 81% | HEK293 Ca flux inactive | HEK293 Ca counter inactive | HEK293 Ca cntr2 inactive
Cc1ccccc1OCC(=O)Nc1ccc2c(c1)OCO2	MrgX1 antag -4.54 | MrgX1 ant reconf 84.0% | HEK293 Ca flux inactive | HEK293 Ca counter inactive | HEK293 Ca cntr2 inactive
COc1ccc(C(C)=O)cc1Cn1c(=O)cc(C)[nH]c1=O	none
NC(=O)C1CCN(c2ncnc3c2c(-c2ccccc2)cn3-c2ccccc2)CC1	MrgX1 antag -5.2 | MrgX1 ant reconf inactive | HEK293 Ca flux inactive | HEK293 Ca counter inactive | HEK293 Ca cntr2 inactive
CCc1nc(C)ccc1OCC(=O)N1CCc2c([nH]c3ccccc23)C1c1ccccn1 (configuration not stated)	none
Fc1ccccc1-c1n[nH]c(=S)n1CC1CCCO1 (configuration not stated)	MrgX1 antag -6.3 | MrgX1 ant reconf inactive | HEK293 Ca flux inactive | HEK293 Ca counter inactive | HEK293 Ca cntr2 inactive
CC(CN1C(C)CCCC1C)OC(=O)c1ccccc1F (configuration not stated)	none
CCCCN1CC[C@H]2C=CC[C@@H](C(=O)Nc3ccccc3)[C@H]2C1=O	none
Cc1ccc(C(=O)c2c[nH]c3c(F)cc(F)cc3c2=O)cc1	MrgX1 antag -6.78 | MrgX1 ant reconf inactive | HEK293 Ca flux inactive | HEK293 Ca counter inactive | HEK293 Ca cntr2 inactive
O=C(c1ccccc1)N1CCN(c2ncnc3sc4c(c23)CCC4)CC1	MrgX1 antag -5.07 | MrgX1 ant reconf inactive | HEK293 Ca flux inactive | HEK293 Ca counter inactive | HEK293 Ca cntr2 inactive
CN(C)CC#CCC(O)(c1ccccc1)c1ccccc1	none
Cc1cc(C)nc(SCC(=O)N2CCCCC2)n1	none
COc1cc(Cl)cc(CN2CCC(CCC(=O)NC3CC3)CC2)c1OC	none
O=S(=O)(NCCN1CCCC1)c1ccc(Cl)cc1	MrgX1 antag -4.76 | MrgX1 ant reconf inactive | HEK293 Ca flux inactive | HEK293 Ca counter inactive | HEK293 Ca cntr2 inactive
CC1=C(C(=O)c2ccccc2)C(c2ccc(N3CCOCC3)cc2)NC(=O)N1 (configuration not stated)	MrgX1 antag -8.1 | MrgX1 ant reconf 73% | HEK293 Ca flux inactive | HEK293 Ca counter inactive | HEK293 Ca cntr2 inactive
Nc1ncnc2c1ncn2CCN1CCCCC1	MrgX1 antag -5.7 | MrgX1 ant reconf inactive | HEK293 Ca flux inactive | HEK293 Ca counter inactive | HEK293 Ca cntr2 inactive
COc1ccc2c(C)cc(N3CCN(Cc4ccccc4)CC3)nc2c1	none
Cc1cc(-c2ccccc2)nc(SCC(=O)N2CCCC2)n1	MrgX1 antag -5.4 | MrgX1 ant reconf inactive | HEK293 Ca flux inactive | HEK293 Ca counter inactive | HEK293 Ca cntr2 inactive
CCOC(=O)C1CCCN(S(=O)(=O)c2cc3c4c(c2)CCN4C(=O)CC3)C1 (configuration not stated)	MrgX1 antag -4.8 | MrgX1 ant reconf inactive | HEK293 Ca flux inactive | HEK293 Ca counter inactive | HEK293 Ca cntr2 inactive
CC(N)C12CC3CC(CC(C3)C1)C2 (configuration not stated)	MrgX1 antag -4.98! | MrgX1 ant reconf inactive | HEK293 Ca flux inactive | HEK293 Ca counter inactive | HEK293 Ca cntr2 inactive
CCCCn1c(SCC(=O)Nc2cccc(OC)c2)nc2ccc(N3CCOCC3)cc2c1=O	MrgX1 antag -5.25 | MrgX1 ant reconf inactive | HEK293 Ca flux inactive | HEK293 Ca counter inactive | HEK293 Ca cntr2 inactive
COc1ccc(-c2csc(NC(=O)c3cccc(S(=O)(=O)N4CCN(C)CC4)c3)n2)cc1	MrgX1 antag -5.81 | MrgX1 ant reconf inactive | HEK293 Ca flux inactive | HEK293 Ca counter inactive | HEK293 Ca cntr2 inactive
COc1cc(-c2nc3ccccn3c2NCc2ccccc2)ccc1SC1CCCCC1	none
Cc1cc(NC(=O)CSc2ccc(-c3ccc(Br)cc3)nn2)no1	MrgX1 antag -8.2 | MrgX1 ant reconf inactive | HEK293 Ca flux inactive | HEK293 Ca counter inactive | HEK293 Ca cntr2 inactive
CCC(C(=O)OC)n1cnc2c(nnn2-c2ccc(C)cc2)c1=O (configuration not stated)	none
Cn1nc(-c2ccccc2)cc1NC(=O)c1cccs1	none
Cc1cccc(-n2ncc3c2CCCC3NC(=O)CCN2CCCO2)c1C (configuration not stated)	none
c1ccc(CN2CCN(c3ncnc4c3[nH]c3ccccc34)CC2)cc1	MrgX1 antag -6.07 | MrgX1 ant reconf 53.1% | HEK293 Ca flux inactive | HEK293 Ca counter inactive | HEK293 Ca cntr2 inactive
c1ccc(Nc2nc(NCC3CCCO3)c3ccccc3n2)cc1 (configuration not stated)	MrgX1 antag -5.1 | MrgX1 ant reconf 38% | HEK293 Ca flux inactive | HEK293 Ca counter inactive | HEK293 Ca cntr2 inactive
O=C1N/C(=N\S(=O)(=O)c2ccccc2)S/C1=C\c1cc([N+](=O)[O-])ccc1O	none
Cc1ccc(C2C3=C(CC(C)(C)CC3=O)NC3=C2C(=O)c2ccccc23)cc1 (configuration not stated)	none
CCCCC1CCc2[nH]nc(C(=O)O)c2C1 (configuration not stated)	none (no result: RGS4 inh, RGS4 pot)
COCCN1C(=O)C(=O)/C(=C(/O)c2ccc(S(=O)(=O)N3CCOCC3)cc2)C1c1cccc([N+](=O)[O-])c1 (configuration not stated)	none
O=C(CCc1nnc(CCCCc2ccccc2)o1)NCCn1cccn1	none
CCCOc1ccc(Br)cc1CSC(=N)N	MrgX1 antag -4.6 | MrgX1 ant reconf inactive | HEK293 Ca flux inactive | HEK293 Ca counter inactive | HEK293 Ca cntr2 inactive
